Laboratory results taken from ChEMBL document CHEMBL1629627, “CTX-M expression and selection of ertapenem resistance in Klebsiella pneumoniae and Escherichia coli” (Antimicrob Agents Chemother, 2009).
Calls of active or inactive are those of the source. The calls are words filed in the database; no cut-off is given here.

How the values were obtained:
Format in all cases: functional, organism-based
[1] = system: Escherichia coli; assay: Reduction of OmpF expression in Escherichia coli Wi expressing CTX-M15 at 4 times MIC concentration by RT-PCR analysis
How it was run: (§1)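 Ertapenem-decreased-susceptibility mutants of E. coli Wi transformants were selected overnight (18 h, 37°C) on Trypticase soy agar containing ertapenem at fourfold the MIC. omp gene transcripts were quantified by real-time RT-PCR in isolates before and after selection. Calibration curves came from serially diluted cDNA of in vitro-obtained RNA standards for each gene, and copy numbers were compared using the curve slopes.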

[2] = system: Klebsiella pneumoniae; assay: Reduction of OmpK36 expression in Klebsiella pneumoniae M expressing CTX-M3 at 4 times MIC concentration by RT-PCR analysis
How it was run: (§2)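 K. pneumoniae M strains, with or without CTX-M, were selected for 18 h at 37°C on Trypticase soy agar with ertapenem at four times the MIC. ompK35 (222-bp amplicon) and ompK36 (202-bp amplicon) transcripts were measured by real-time RT-PCR before and after selection; a 193-bp 16S rRNA amplicon was also amplified. Copy numbers were derived from the slopes of calibration curves made with serially diluted cDNA from in vitro RNA standards.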

[3] = system: Escherichia coli; assay: Reduction of OmpC expression in Escherichia coli Wi expressing CTX-M9 at 4 times MIC concentration by SDS-PAGE analysis
[4] = system: Klebsiella pneumoniae; assay: Reduction of OmpK36 expression in Klebsiella pneumoniae M expressing CTX-M2 at 4 times MIC concentration by SDS-PAGE analysis
[5] = system: Escherichia coli; assay: Reduction of OmpC expression in Escherichia coli Wi expressing CTX-M2 at 4 times MIC concentration by SDS-PAGE analysis
[6] = system: Klebsiella pneumoniae; assay: Reduction of OmpK35 expression in Klebsiella pneumoniae M expressing CTX-M2 at 4 times MIC concentration by RT-PCR analysis; how it was run: as §2
[7] = system: Escherichia coli; assay: Reduction of OmpC expression in Escherichia coli Wi expressing CTX-M3 at 4 times MIC concentration by SDS-PAGE analysis
[8] = system: Klebsiella pneumoniae; assay: Reduction of OmpK36 expression in Klebsiella pneumoniae M expressing CTX-M15 at 4 times MIC concentration by SDS-PAGE analysis
[9] = system: Klebsiella pneumoniae; assay: Reduction of OmpK36 expression in Klebsiella pneumoniae M expressing CTX-M9 at 4 times MIC concentration by RT-PCR analysis; how it was run: as §2
[10] = system: Escherichia coli; assay: Reduction of OmpF expression in Escherichia coli Wi expressing CTX-M2 at 4 times MIC concentration by RT-PCR analysis; how it was run: as §1
[11] = system: Escherichia coli; assay: Reduction of OmpC expression in Escherichia coli Wi expressing CTX-M2 at 4 times MIC concentration by RT-PCR analysis; how it was run: as §1
[12] = system: Escherichia coli; assay: Antibacterial activity against Escherichia coli Wi expressing CTX-M2
[13] = system: Escherichia coli; assay: Reduction of OmpC expression in Escherichia coli Wi expressing CTX-M9 at 4 times MIC concentration by RT-PCR analysis; how it was run: as §1
[14] = system: Klebsiella pneumoniae; assay: Antibacterial activity against Klebsiella pneumoniae M expressing CTX-M3
[15] = system: Klebsiella pneumoniae; assay: Antibacterial activity against Klebsiella pneumoniae M expressing CTX-M2
[16] = system: Escherichia coli; assay: Antibacterial activity against Escherichia coli Wi expressing CTX-M3
[17] = system: Klebsiella pneumoniae; assay: Antibacterial activity against Klebsiella pneumoniae M expressing CTX-M15
[18] = system: Escherichia coli; assay: Antibacterial activity against Escherichia coli Wi expressing CTX-M15
[19] = system: Escherichia coli; assay: Reduction of OmpC expression in Escherichia coli Wi expressing CTX-M3 at 4 times MIC concentration by RT-PCR analysis; how it was run: as §1
[20] = system: Klebsiella pneumoniae; assay: Reduction of OmpK36 expression in wild type Klebsiella pneumoniae M at 4 times MIC concentration by RT-PCR analysis; how it was run: as §2
[21] = system: Escherichia coli; assay: Reduction of OmpC expression in Escherichia coli Wi expressing CTX-M15 at 4 times MIC concentration by SDS-PAGE analysis
[22] = system: Klebsiella pneumoniae; assay: Reduction of OmpK36 expression in Klebsiella pneumoniae M expressing CTX-M15 at 4 times MIC concentration by RT-PCR analysis; how it was run: as §2
[23] = system: Klebsiella pneumoniae; assay: Reduction of OmpK36 expression in Klebsiella pneumoniae M expressing CTX-M9 at 4 times MIC concentration by SDS-PAGE analysis
[24] = system: Klebsiella pneumoniae; assay: Reduction of OmpK35 expression in Klebsiella pneumoniae M expressing CTX-M3 at 4 times MIC concentration by RT-PCR analysis; how it was run: as §2
[25] = system: Escherichia coli; assay: Antibacterial activity against Escherichia coli Wi expressing CTX-M9
[26] = system: Escherichia coli; assay: Reduction of OmpC expression in Escherichia coli Wi expressing CTX-M15 at 4 times MIC concentration by RT-PCR analysis; how it was run: as §1
[27] = system: Klebsiella pneumoniae; assay: Antibacterial activity against Klebsiella pneumoniae M expressing CTX-M9
[28] = system: Klebsiella pneumoniae; assay: Reduction of OmpK35 expression in Klebsiella pneumoniae M expressing CTX-M15 at 4 times MIC concentration by RT-PCR analysis; how it was run: as §2
[29] = system: Escherichia coli; assay: Reduction of OmpF expression in Escherichia coli Wi expressing CTX-M3 at 4 times MIC concentration by RT-PCR analysis; how it was run: as §1
[30] = system: Klebsiella pneumoniae; assay: Reduction of OmpK36 expression in Klebsiella pneumoniae M expressing CTX-M2 at 4 times MIC concentration by RT-PCR analysis; how it was run: as §2
[31] = system: Klebsiella pneumoniae; assay: Reduction of OmpK36 expression in wild type Klebsiella pneumoniae M at 4 times MIC concentration by SDS-PAGE analysis
[32] = system: Klebsiella pneumoniae; assay: Reduction of OmpK36 expression in Klebsiella pneumoniae M expressing CTX-M3 at 4 times MIC concentration by SDS-PAGE analysis
[33] = system: Escherichia coli; assay: Reduction of OmpF expression in Escherichia coli Wi expressing CTX-M9 at 4 times MIC concentration by RT-PCR analysis; how it was run: as §1
[34] = system: Klebsiella pneumoniae; assay: Reduction of OmpK35 expression in Klebsiella pneumoniae M expressing CTX-M9 at 4 times MIC concentration by RT-PCR analysis; how it was run: as §2

C[C@@H](O)[C@H]1C(=O)N2C(C(=O)O)=C(S[C@@H]3CN[C@H](C(=O)Nc4cccc(C(=O)O)c4)C3)[C@H](C)[C@H]12
Activity [1]: Active
Activity [2]: Active
Activity [3]: Active
Activity [4]: Active
Activity [5]: Active
Activity [6]: Active
Activity [7]: Active
Activity [8]: Active
Activity [9]: Active
Activity [10]: Active
Activity [11]: Active
Activity [12]: inactive
Activity [13]: Active
Activity [14]: inactive
Activity [15]: inactive
Activity [16]: inactive
Activity [17]: inactive
Activity [18]: inactive
Activity [19]: Active
Activity [20]: Active
Activity [21]: Active
Activity [22]: Active
Activity [23]: Active
Activity [24]: Active
Activity [25]: inactive
Activity [26]: Active
Activity [27]: inactive
Activity [28]: Active
Activity [29]: Active
Activity [30]: Active
Activity [31]: Active
Activity [32]: Active
Activity [33]: Active
Activity [34]: Active
